Compounds with a hit are over-represented: about 1.9% of the library has one in this group of screens.
NTR1 agonist: activates human neurotensin receptor 1; 0.17% of 330,000 active; activation, % at 20 µM; P30989; NTR1-U2OS beta-arrestin-GFP spot imaging, agonist mode;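 active = activation at or above 40% of the spot to cytoplasm intensity ratio, with at least 20 cells analyzed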;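 note: 0% = DMSO without peptide and 100% = 100 nM NTR1 peptide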
TLR9-MyD88 block: TLR9-MyD88 interaction inhibition; Q9NR96+Q99836; CHO BLA complementation TLR9-MyD88, CCF4 FRET ratio; inhibition, % at 4.98 µM; 0.21% of 340,000 active; AID 504734;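 active = inhibition above the mean over all tested compounds plus 3 SD, cut at about 21% in these data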;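 note: 0% = DMSO only wells and 100% = clavulanate BLA inhibitor control wells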
MC4R antagonist: blocks human MC4R cAMP signaling | P32245 | MC4R-expressing cells, MTII-stimulated cAMP, LANCE TR-FRET | inhibition, % at 6.5 µM | 0.48% of 360,000 active;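 active = inhibition above its plate's cutoff, the mean of tested wells on that plate plus 3 SD, cut at about 29% in these data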;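 note: 0% = Melanotan II alone and 100% = Melanotan II plus saturating MCL0020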
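Assay system: U2OS cells stably expressing human melanocortin 4 receptor (MC4R) / Dosing: 6.5 µM / Timing: compound 30 min, challenge 1 h, detection 1 h / Measured by: Eu-cAMP/anti-cAMP TR-FRET, emission 671 nm / Replicates: singlicate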
NOD2 RIPK2 PPI: inhibitors of human NOD2-RIPK2 interaction; AID 624267; 0.38% of 360,000 active; CHO BLA complementation NOD2-RIPK2, CCF4 ratio; inhibition, % at 4.98 µM; in the data active = inhibition above about 21%;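 note: 0% = vehicle only and 100% = reference blocker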
Target sequence (O43353 whole entry, looked up): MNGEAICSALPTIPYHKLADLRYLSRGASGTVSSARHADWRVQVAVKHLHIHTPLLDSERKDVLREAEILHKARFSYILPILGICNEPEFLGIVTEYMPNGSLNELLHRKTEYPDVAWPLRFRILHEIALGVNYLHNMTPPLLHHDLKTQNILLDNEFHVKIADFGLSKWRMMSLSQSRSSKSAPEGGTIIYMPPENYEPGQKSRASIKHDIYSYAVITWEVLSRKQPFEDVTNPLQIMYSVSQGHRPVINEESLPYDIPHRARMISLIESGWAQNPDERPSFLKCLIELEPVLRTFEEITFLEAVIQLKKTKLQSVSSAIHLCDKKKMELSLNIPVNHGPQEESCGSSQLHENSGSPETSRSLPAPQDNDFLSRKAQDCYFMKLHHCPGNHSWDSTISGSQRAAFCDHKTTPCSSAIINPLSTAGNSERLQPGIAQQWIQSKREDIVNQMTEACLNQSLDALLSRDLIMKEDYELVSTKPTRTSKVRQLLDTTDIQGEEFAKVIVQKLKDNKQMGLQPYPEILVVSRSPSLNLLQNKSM
TLR4-MyD88 BLA: inhibitors of human TLR4-MyD88 binding. inhibition, % at 8.4 µM. HeLa CL3-4 TLR4/MyD88 BLA complementation, FRET ratio. AID 861. 0.18% of 200,000 active; in the data active = inhibition above about 25%;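 note: 0% = vehicle and 100% = reference inhibitor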
MC4R ag barr: agonists of human melanocortin 4 receptor (MC4R) beta-arrestin. 0.98% of 360,000 active. AID 540308. U2OS MC4R beta-arrestin complementation, luminescence; percent of melanotan II response, DMSO zero. activation, % at 8.9 µM. P32245;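 active = activation above a per-plate cutoff, the mean activation of sample wells on that plate plus 3 SD, cut at about 8% in these data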
NOD2-RIPK2 conf: NOD2-RIPK2 interaction inhibition confirmed; shares compounds with NOD2 RIPK2 PPI; CHO cells, NOD2-RIPK2 BLA complementation, CCF4 FRET; inhibition, % at 4.98 µM; 70% of 1,200 active;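 active = mean inhibition across replicates above a set limit taken from the earlier primary screen, cut at about 21% in these data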;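 note: 0% = DMSO-only wells and the high end = clavulanate BLA-blocked wells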
NOD2 BLA counter: counter-screen for NOD2-RIPK2 interaction inhibitors: BLA reporter | inhibition, % at 4.98 µM | 57% of 1,200 active | shares compounds with NOD2 RIPK2 PPI | CHO BLA reporter, CCF4 FRET ratio, counterscreen | AID 624371;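 active = mean inhibition above the low-control mean inhibition plus three low-control SD, cut at about 11% in these data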;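 note: 0% = DMSO only wells and 100% = clavulanate high control wells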
* hit, by the source's call; . = not tested or not shown.

SMILES | NTR1 agonist | TLR9-MyD88 block | MC4R antagonist | NOD2 RIPK2 PPI | TLR4-MyD88 BLA | MC4R ag barr | NOD2-RIPK2 conf | NOD2 BLA counter
COc1cc(-c2cnc3c(NC=O)cc(-c4cccnc4)cn23)cc(OC)c1OC | . | . | -53 | -10 | . | 1 | . | .
CN(CC(=O)Nc1cccc(F)c1)C(=O)c1ccc(C2SCCS2)cc1 | 3 | -2 | 9 | 2 | . | -2 | . | .
NNC(=S)NCc1ccco1 | -1 | -7 | 4 | 0 | . | 1 | . | .
CCN(CC)c1ccc(C=C(c2nnnn2-c2ccc(C)cc2)c2nnnn2-c2ccc(C)cc2)cc1 | -1 | 19 | -7 | 22* | 18 | -1 | 28* | 34*
Cc1cc(N2CCN(C)CC2)ccc1NC(=O)c1c2c(nc3ccccc13)CCN(Cc1ccccc1)C2 | 20 | -59 | 14 | 34* | -16 | 4 | 47* | 9
CCOC(=O)C1(CCCc2ccccc2)CCN(C(=O)c2ccoc2)CC1 | 3 | -7 | 10 | 45* | -3 | 2 | -1 | -4
CC(C)(C)NC(=O)C(c1ccnc2ccccc12)n1c(=O)c(-c2ccccc2)nc2ccccc21 (stereo not drawn) | . | . | . | -7 | . | . | . | .
COC(=O)c1c(NC(C)=O)sc(C)c1C | 1 | -5 | 14 | -4 | 5 | -2 | . | .
COc1ccc(CCNC(=O)C(=O)NCC2OCCN2S(=O)(=O)c2ccc3c(c2)OCCO3)cc1 (stereo not drawn) | 1 | -6 | -2 | -9 | . | -3 | . | .
COc1cccc(C2C(C(=O)Nc3nc4ccccc4s3)=C(C)NC3=C2C(=O)CC(C)(C)C3)c1OC (stereo not drawn) | 5 | -9 | 6 | -9 | -12 | 7 | . | .
O=c1oc2cc(O)ccc2cc1-c1ccccc1 | 1 | 8 | -5 | 23* | . | -1 | 28* | 40*
CC1(C)CC(=O)C(C=Nc2ccc(C(=O)c3ccccc3)cc2N=CC2=C(O)CC(C)(C)CC2=O)=C(O)C1 | -1 | 18 | -2 | 27* | 14 | -2 | -3 | -3
O=C(Nc1cc(Br)ccc1O)C1CC(c2c(F)cccc2Cl)=NO1 (stereo not drawn) | 1 | 2 | 12 | 22* | . | 4 | 0 | -3
CC(C)C(=O)N1CCN(c2ccc(NC(=O)c3ccc([N+](=O)[O-])o3)cc2)CC1 | 6 | 1 | -12 | 15 | 1 | -3 | . | .
Cc1ccc(C(=O)CSc2nc(-c3ccccc3)ccc2C#N)cc1 | 0 | 9 | 6 | 5 | 6 | -2 | . | .
Cc1ccc(-c2nnn(CC(=O)Nc3ccccc3N3CCOCC3)n2)cc1 | 3 | -6 | -3 | 21* | -1 | 2 | -3 | 2
Cc1nc2c(OCc3cccc(Cl)c3)cccn2c1N(C)Cc1cccs1 | . | . | 1 | -25 | . | 2 | . | .
COC(=O)C12OCC34C(CC5C(C)=C(O)C(=O)CC5(C)C3C(O)C1O)OC(=O)C(OC(=O)C=C(C)C)C24 (stereo not drawn) | . | -10 | 1 | 28* | . | -1 | 25* | -5
CCCCCNC(=O)C(c1ccccc1)n1c(=O)c(-c2cc3ccccc3[nH]2)nc2ccccc21 (stereo not drawn) | . | . | . | 46* | . | . | 40* | 64*
COc1ccc(NC(=O)c2cncn2-c2ccccc2)cc1 | 0 | 1 | 12 | -14 | . | 1 | . | .
CC(C)C[C@H](NC(=O)c1[nH]cnc1C(=O)Nc1ccc(CNC(=O)OC(C)(C)C)cc1)C(=O)OC(C)(C)C | 34 | 6 | 16 | 0 | . | -1 | . | .
Cc1ccccc1N1C(=O)CC(Sc2nnc(-c3ccccc3)o2)C1=O (stereo not drawn) | -1 | -5 | 11 | 43* | -7 | 0 | 34* | 6
Cc1ccc(-c2noc(N=O)c2NO)cc1 | 0 | . | 1 | 22* | . | 0 | 24* | 21*
COc1ccc(-c2cc3c(=O)n(CC(=O)NCc4ccc(F)cc4)ncn3n2)cc1 | 2 | 11 | 2 | 15 | . | 1 | . | .
O=C(Nc1cccc2ccccc12)N(CCO)C1CCS(=O)(=O)C1 (stereo not drawn) | -1 | 6 | -5 | -3 | . | 0 | . | .
SMILES | NTR1 agonist | TLR9-MyD88 block | MC4R antagonist | NOD2 RIPK2 PPI | TLR4-MyD88 BLA | MC4R ag barr | NOD2-RIPK2 conf | NOD2 BLA counter
COc1ccc(-c2csc(-c3cc4ccccc4oc3=N)n2)cc1 | 2 | 19 | -1 | 31* | 12 | 1 | 16 | 23*
S=C(c1ccc(-c2ccccc2Cl)o1)N1CCOCC1 | 0 | -3 | -4 | 22* | 2 | -1 | 6 | -1
CCOC(=O)c1c(C)[nH]c(C(=O)CSc2nc(C)cc(C)n2)c1C | 2 | -2 | -3 | -4 | 1 | -3 | . | .
CCOc1ccc(/C=C(\C#N)C(=O)c2c(C)[nH]c3ccccc23)cc1OC | 13 | -8 | 2 | 22* | -17 | 1 | 2 | -6
CCCNC(=O)C1(C)CCN(Cc2ccc(-c3ccccn3)cc2)C1 (stereo not drawn) | . | . | 11 | -10 | . | 1 | . | .
Clc1nc(Cl)c2ncn(-c3ccccc3)c2n1 | . | 5 | 5 | 22* | . | -2 | 41* | 11*
CCCCCNC(=O)C(CCc1ccccc1)n1c(=O)c(-c2cc3ccccc3[nH]2)nc2ccccc21 (stereo not drawn) | . | . | . | 44* | . | . | 41* | 66*
COc1ccccc1/C=C1\SC(=S)N(CCC(=O)NCCCN2CCOCC2)C1=O | 0 | -8 | 12 | -17 | -3 | 1 | . | .
COC(=O)C[C@H]1CC[C@@H](NC(=O)Nc2ccc(C(F)(F)F)cc2)[C@@H](CO)O1 | . | . | . | -11 | . | . | . | .
N#Cc1ccccc1Cn1cc(/C=C/[N+](=O)[O-])c2ccccc21 | 28 | 7 | 3 | 42* | -5 | -1 | 70* | 9
COc1ccc(C)c2sc(N(CCCN(C)C)C(=O)c3ccc(S(=O)(=O)N4CCc5ccccc5C4)cc3)nc12 | . | 11 | -4 | 24* | . | 37* | 44* | 16*
CCCN1C(=O)S/C(=C\c2ccc(N3CCOCC3)o2)C1=O | -2 | 19 | -2 | 25* | 19 | -2 | 13 | 7
CCCCC(=O)Nc1ccc2c(c1)nc(CCN1CCN(c3ccccn3)CC1)n2C | -1 | -7 | 15 | 1 | . | 0 | . | .
CC(=O)Nc1ccc2c3c(cccc13)C(=O)N(c1ccccc1)C2=O | -1 | 2 | 10 | 1 | 12 | 0 | . | .
O=[N+]([O-])c1ccccc1S(=O)(=O)N1CCCC(C(F)(F)F)C1 (stereo not drawn) | 1 | -8 | 2 | 5 | . | 1 | . | .
CCN(CC)S(=O)(=O)c1ccc(N/N=C/c2ccc(O)cc2)nc1 | 0 | -8 | -2 | 40* | -6 | 2 | 2 | 3
Cc1ccc2c(c1)=N/C(=N\c1[nH]c(O)c3ccccc13)N=2 | . | -3 | 7 | 29* | . | 0 | 51* | 48*
N#CC1=C(N)Oc2cc(O)c(Cl)cc2C1c1cccnc1 (stereo not drawn) | 1 | 9 | -3 | 31* | . | -1 | -1 | 4
Cc1cc(C)c(S(=O)(=O)N(C)c2ccccc2)c(C)c1 | 1 | -6 | 10 | 34* | 15 | 8 | -4 | -2
CCN(CC)Cc1c(O)ccc2cc(-c3nc4ccccc4n3C)c(=O)oc12 | 0 | -2 | 4 | 29* | . | -1 | 35* | 56*
O=C(CC(=O)N/N=C\c1ccccc1)NCCc1ccccc1 | 0 | 14 | 11 | 22* | . | 0 | 2 | 1
